Test results published in ChEMBL document CHEMBL4002594, “Novel inhibitors of Plasmodium falciparum based on 2,5-disubstituted furans” (Eur J Med Chem, 2017).

Key:
Assay type in all cases: ADME, organism-based
[1] = Plasma concentration in Swiss outbred mouse at […], iv at 0.008 hrs by LC-MS analysis
[2] = (§1) Plasma concentration in Swiss outbred mouse at […], iv at […] by LC-MS analysis
[3] = Plasma concentration in Swiss outbred mouse at […], iv at 0.033 hrs by LC-MS analysis
[4] = Plasma concentration in Swiss outbred mouse at […], iv at 0.08 hrs by LC-MS analysis
[5] = as §1; remark: listed apart in the source
[6] = Plasma concentration in Swiss outbred mouse at […], iv at 0.5 hrs by LC-MS analysis
[7] = Plasma concentration in Swiss outbred mouse at […], iv at 1 hr by LC-MS analysis
[8] = Plasma concentration in Swiss outbred mouse at […], iv at 2 hrs by LC-MS analysis
[9] = Plasma concentration in Swiss outbred mouse at […], iv at 4 hrs by LC-MS analysis
[10] = Plasma concentration in Swiss outbred mouse at […], iv at 7.5 hrs by LC-MS analysis
[11] = Plasma concentration in Swiss outbred mouse at […], iv at 10 hrs by LC-MS analysis
[12] = Plasma concentration in Swiss outbred mouse at […], iv at 24 hrs by LC-MS analysis
[13] = Plasma concentration in Swiss outbred mouse at 48 mg/kg administered via oral gavage at […] by LC-MS analysis
[14] = Plasma concentration in Swiss outbred mouse at 48 mg/kg administered via oral gavage at 0.5 hrs by LC-MS analysis
Method in brief: (§2)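 Single oral administration of 48 mg/kg to male Swiss outbred mice. Plasma concentration-time profile reported as the mean and range of n=2 mice per time point.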

[15] = Plasma concentration in Swiss outbred mouse at 48 mg/kg administered via oral gavage at 1 hr by LC-MS analysis; method in brief: as §2
[16] = Plasma concentration in Swiss outbred mouse at 48 mg/kg administered via oral gavage at 2 hrs by LC-MS analysis; method in brief: as §2
[17] = Plasma concentration in Swiss outbred mouse at 48 mg/kg administered via oral gavage at 4 hrs by LC-MS analysis; method in brief: as §2
[18] = Plasma concentration in Swiss outbred mouse at 48 mg/kg administered via oral gavage at 7.5 hrs by LC-MS analysis; method in brief: as §2
[19] = Plasma concentration in Swiss outbred mouse at 48 mg/kg administered via oral gavage at 10 hrs by LC-MS analysis; method in brief: as §2
[20] = Plasma concentration in Swiss outbred mouse at 48 mg/kg administered via oral gavage at 24 hrs by LC-MS analysis; method in brief: as §2
[21] = Plasma concentration in Sprague-Dawley rat at 1 mg/kg, iv administered as 10 mins infusion measured at 0.08 hrs by LC-MS analysis
Method in brief: (§3)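 Male Sprague Dawley rats were dosed IV (nominal 1 mg/kg; 0.9 mg/kg actual) or orally (nominal 20 mg/kg; 19 mg/kg actual). Plasma concentration–time profiles were determined, with n=2 rats per time point, and mean and range reported.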

[22] = (§4) Plasma concentration in Sprague-Dawley rat at 1 mg/kg, iv administered as 10 mins infusion measured at […] by LC-MS analysis
[23] = as §4; remark: listed apart in the source
[24] = Plasma concentration in Sprague-Dawley rat at 1 mg/kg, iv administered as 10 mins infusion measured at 0.5 hrs by LC-MS analysis; method in brief: as §3
[25] = Plasma concentration in Sprague-Dawley rat at 1 mg/kg, iv administered as 10 mins infusion measured at 1.17 hrs by LC-MS analysis; method in brief: as §3
[26] = Plasma concentration in Sprague-Dawley rat at 1 mg/kg, iv administered as 10 mins infusion measured at 2.67 hrs by LC-MS analysis; method in brief: as §3
[27] = Plasma concentration in Sprague-Dawley rat at 1 mg/kg, iv administered as 10 mins infusion measured at 5.17 hrs by LC-MS analysis; method in brief: as §3
[28] = Plasma concentration in Sprague-Dawley rat at 1 mg/kg, iv administered as 10 mins infusion measured at 10.17 hrs by LC-MS analysis; method in brief: as §3
[29] = Plasma concentration in Sprague-Dawley rat at 1 mg/kg, iv administered as 10 mins infusion measured at 16.17 hrs by LC-MS analysis; method in brief: as §3
[30] = Plasma concentration in Sprague-Dawley rat at 1 mg/kg, iv administered as 10 mins infusion measured at 24.17 hrs by LC-MS analysis; method in brief: as §3
[31] = (§5) Plasma concentration in Sprague-Dawley rat at 20 mg/kg administered via oral gavage at […] by LC-MS analysis
[32] = Plasma concentration in Sprague-Dawley rat at 20 mg/kg administered via oral gavage at 0.5 hrs by LC-MS analysis; method in brief: as §3
[33] = Plasma concentration in Sprague-Dawley rat at 20 mg/kg administered via oral gavage at 1 hr by LC-MS analysis; method in brief: as §3
[34] = as §5; remark: listed apart in the source
[35] = Plasma concentration in Sprague-Dawley rat at 20 mg/kg administered via oral gavage at 4 hrs by LC-MS analysis; method in brief: as §3
[36] = Plasma concentration in Sprague-Dawley rat at 20 mg/kg administered via oral gavage at 5 hrs by LC-MS analysis; method in brief: as §3

CN(C)CCCNc1ccc(-c2ccc(F)c(Cl)c2)o1
concentration at 0.008 h [1]: 0.841 µM | concentration at […] [2]: 0.31 µM | concentration at 0.033 h [3]: 0.149 µM | concentration at 0.08 h [4]: 0.08 µM | concentration at […] [5]: 0.054 µM | concentration at 0.5 h [6]: 0.044 µM | concentration at 1 h [7]: 0.043 µM | concentration at 2 h [8]: 0.026 µM | concentration at 4 h [9]: 0.029 µM | concentration at 7.5 h [10]: 0.031 µM | concentration at 10 h [11]: 0.023 µM | concentration at 24 h [12]: 0.022 µM | concentration at […] [13]: 0.171 µM | concentration at 0.5 h [14]: 0.812 µM | concentration at 1 h [15]: 0.693 µM | concentration at 2 h [16]: 0.494 µM | concentration at 4 h [17]: 0.132 µM | concentration at 7.5 h [18]: 0.239 µM | concentration at 10 h [19]: 0.192 µM | concentration at 24 h [20]: 0.208 µM | concentration at 0.08 h [21]: 0.334 µM | concentration at […] [22]: 0.255 µM | concentration at […] [23]: 0.071 µM | concentration at 0.5 h [24]: 0.036 µM | concentration at 1.17 h [25]: 0.029 µM | concentration at 2.67 h [26]: 0.02 µM | concentration at 5.17 h [27]: 0.035 µM | concentration at 10.17 h [28]: 0.029 µM | concentration at 16.17 h [29]: 0.025 µM | concentration at 24.17 h [30]: 0.02 µM | concentration at […] [31]: 0.0455 µM | concentration at 0.5 h [32]: 0.065 µM | concentration at 1 h [33]: 0.08 µM | concentration at […] [34]: 0.05 µM | concentration at 4 h [35]: 0.028 µM | concentration at 5 h [36]: 0.027 µM
